# Screens: PubChem BioAssay, The Scripps Research Institute Molecular Screening Center
# CHRM4 agonist: CHRM4 agonism in calcium assay; activation, % at 3 µM; 360,000 compounds, 0.14% hits; CHO-K1 hM4/Gqi5, Fluo-8 calcium fluorescence; vehicle 0%, full acetylcholine response 100%;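 active = activation above the run mean over all test wells plus 3 SD, cut at about 32% in these data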;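 note: peak over basal fluorescence ratio per well then scaled between controls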
# Target sequence (P08173 whole entry, looked up): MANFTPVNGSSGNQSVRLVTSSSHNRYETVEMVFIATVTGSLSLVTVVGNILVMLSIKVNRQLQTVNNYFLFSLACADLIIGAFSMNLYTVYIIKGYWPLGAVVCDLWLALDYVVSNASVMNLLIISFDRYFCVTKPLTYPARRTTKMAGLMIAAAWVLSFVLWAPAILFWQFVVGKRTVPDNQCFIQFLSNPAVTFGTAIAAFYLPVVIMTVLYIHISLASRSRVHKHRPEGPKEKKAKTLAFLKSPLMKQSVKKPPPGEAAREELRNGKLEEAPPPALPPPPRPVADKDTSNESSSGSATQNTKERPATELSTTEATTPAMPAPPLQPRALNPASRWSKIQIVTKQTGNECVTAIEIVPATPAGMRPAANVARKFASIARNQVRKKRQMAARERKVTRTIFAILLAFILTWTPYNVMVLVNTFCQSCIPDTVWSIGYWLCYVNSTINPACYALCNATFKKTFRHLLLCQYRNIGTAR
# CHRM5 agonist: CHRM5 agonism in calcium assay | P08912 | 360,000 compounds, 0.19% hits | CHO-K1 hM5 cells, Fluo-8 calcium fluorescence; 0% DMSO wells, 100% maximal acetylcholine response | activation, % at 3 µM | AID 624037;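 active = activation above the run's mean over test compounds plus 3 SD, cut at about 23% in these data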;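 note: signal is peak over basal fluorescence ratio across the kinetic read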
# CHRM4 antagonist: antagonists of human muscarinic M4 receptor (CHRM4) | P08173 | CHO-hM4 cells, ACh EC80, Fluo-8 calcium fluorescence | inhibition, % at 3 µM | 360,000 compounds, 0.73% hits | AID 624125;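 active = inhibition above its plate's cutoff, the mean inhibition of sample wells plus 3 SD, cut at about 27% in these data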
# CHRM5 PAM: positive allosteric modulators of human muscarinic M5 receptor; CHO-K1 hM5, Fluo-8 calcium, ACh EC20 PAM; 0% = ACh EC20, 100% = ACh EC100; activation, % at 3 µM; 360,000 compounds, 0.3% hits; AID 624038;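 active = activation above the run cutoff, the mean activation of all test compounds plus 3 SD, cut at about 18% in these data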
#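 System – CHO-K1 hM5 cells · Compound – 3 µM, single dose · Incubation – compound preincubation 140 s before EC20 acetylcholine addition · Technique – Fluo-8 calcium fluorescence · Measure – Max/basal fluorescence ratio as % of EC20–EC100 ACh window · Benchmarks – low control EC20 acetylcholine (0%), high control EC100 acetylcholine (100%) · Replication – singlicate, one well per test compound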
# M5 antag: antagonists of human muscarinic M5 receptor (CHRM5); P08912; CHO-hM5 cells, Fluo-8 calcium fluorescence, ACh EC80; inhibition, % at 3 µM; 360,000 compounds, 0.59% hits; AID 624040;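 active = inhibition above a per-plate cutoff, the mean of that plate's test compounds plus 3 SD, cut at about 27% in these data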
# M4 PAM: positive allosteric modulators of human muscarinic M4 receptor; CHO-K1 hM4/Gqi5, Fluo-8 calcium fluorescence, ACh EC20; 0% = ACh EC20, 100% = maximal ACh; activation, % at 3 µM; 360,000 compounds, 0.4% hits; AID 624126;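 active = activation above its plate's cutoff, the mean activation of sample wells plus 3 SD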
# Numbers stand for hits; - = inactive. Sampled rows, rich in hits. Any-hit rate of the full collection: about 1.8%.
SMILES,CHRM4 agonist,CHRM5 agonist,CHRM4 antagonist,CHRM5 PAM,M5 antag,M4 PAM
Cc1cc(C)n(-c2ccc(NC(=O)C3CCN(Cc4ccccn4)CC3)cc2)n1,-,-,-,-,-,21.9
COc1ccc(OCC(=O)Nc2ccc(OC)c(S(=O)(=O)N3CCCCC3)c2)cc1,-,-,-,-,-,-
COC(=O)C1=C(C(=O)OC)[C@@H]2Nc3ccccc3[C@@]23C[C@@H](C(=O)OC)N(C(=O)c2cccs2)C3=N1,-,-,-,-,-,24.7
COC(=O)[C@@]12C[C@@H](CC(=O)NCC3CCCCC3)C(=O)N(Cc3cccc4ccccc34)C1=CCC(C)(C)C2,-,-,-,-,-,-
OC[C@@H]1CN(Cc2ccccc2)C[C@H](n2cnc3c(NCc4ccco4)ncnc32)O1,-,-,-,-,-,-
COc1ccc(CC(=O)Nc2cccc(-c3nnc(-c4cccc(C)c4)o3)c2)cc1OC,-,-,-,-,36,-
CCCc1cc(-c2ccc3c(c2)COc2c4ccccc4nn2-3)on1,-,-,-,-,-,-
C[C@H]1CN(c2ccccc2)C(=O)[C@@H]1CC(=O)Nc1ccc(Br)cc1,-,-,-,-,27,-
CC1CCCC(NC(=O)c2cccs2)C1C (centres undefined),-,-,-,-,-,-
CCCOC1CCCN(C(=O)c2ccc(OC3CCN(Cc4ccccn4)CC3)cc2)C1 (centres undefined),-,-,-,-,-,-
Nc1cccc2cc(-c3ccccc3)oc12,-,-,-,-,-,25
COc1ccc(C2NC(=S)NC(O)(C(F)(F)F)C2C(=O)c2cccs2)cc1 (centres undefined),-,-,43.4,-,-,-
CCc1nc2ccc(C(=O)N3CCCCC3)cn2c1N(C)CCCc1ccccc1,-,-,32.9,-,-,-
O=C(CCCc1c[nH]c2ccccc12)NCCc1c[nH]c2ccccc12,-,-,-,-,-,-
CC(C)C[C@@H]1Cc2[nH][nH]c(=O)c2[C@H](C)O1,-,-,-,-,-,-
CN1CCN(C(=O)C2CCN(c3ncc(C(F)(F)F)cc3Cl)CC2)CC1,-,-,-,-,-,-
Cc1ccc(-n2c(SCC(N)=O)nnc2-c2ccc(S(=O)(=O)N3CCCCC3)cc2)c(C)c1,-,-,99.5,-,-,-
CCOC(=O)/C(C#N)=N/Nc1ccc(S(=O)(=O)N2CCc3ccccc32)cc1,-,-,-,-,27.2,-
CCCNC(=O)Cn1c(=O)/c(=C/c2ccc(-c3ccc([N+](=O)[O-])cc3)o2)s/c1=C\C(=O)C(C)(C)C,34.7,122.7,-,-,53.3,-
O=C(O)c1ccc(N/N=C/c2ccc(-c3cccc(Cl)c3)o2)cc1,-,-,-,-,-,-
CC1(C)N=C(SCC(=O)Nc2ccc(Cl)cc2Cl)C(c2ccccc2)=N1,-,-,-,-,-,-
Cc1cc(C)c(C(=O)COC(=O)c2cccc(S(=O)(=O)N3CCOCC3)c2)cc1C,-,-,-,-,-,-
C[C@@H](NC(=O)c1nc[nH]c1C(=O)NCC(=O)OCc1ccccc1)c1ccccc1,-,-,-,-,27.8,-
Cc1nn(CC(=O)Nc2ccc(C(=O)N3CCCC3)cc2)c(=O)c2ccccc12,-,-,-,38.7,-,-
CC(NS(=O)(=O)c1ccc(F)cc1)C(c1cccs1)N1CCOCC1 (centres undefined),-,-,54.1,-,-,-
SMILES,CHRM4 agonist,CHRM5 agonist,CHRM4 antagonist,CHRM5 PAM,M5 antag,M4 PAM
C#CCN1C=C(C(=O)OCC)C(C)N(Cc2ccccc2I)S1(=O)=O (centres undefined),-,-,-,-,-,-
CCCCCCCCCCOC(=O)Cn1c(COc2cccc(C)c2)[n+](C)c2ccccc21,-,-,38.0,-,-,-
[N-]=[N+]=NC(c1ccccc1)C(NC(=O)c1cc(C(F)(F)F)cc(C(F)(F)F)c1)c1ccccc1 (centres undefined),-,-,31,-,-,-
COc1c(Cl)cc(C(=O)NCc2ccco2)cc1Cl,-,-,-,-,-,-
O=C1c2ccccc2C(=O)c2cc(N3CCCCC3)ccc21,-,72.0,-,-,34.4,-
CCOC(=O)c1sc(NC(=O)C2CC(=O)N(c3ccc(C)cc3)C2)nc1C (centres undefined),-,-,-,-,-,-
C/C(=N\NC(=O)CSc1nc2ccccc2s1)c1ccco1,-,-,-,21.1,-,-
CC1(c2ccc(OC(F)F)cc2)NC(=O)N(CC(=O)Nc2ccc3[nH]c(=O)[nH]c3c2)C1=O (centres undefined),-,-,-,-,-,-
Cc1ccc(Cn2cccc(NC(=O)NC3CCCCC3)c2=O)cc1,-,-,-,33.8,-,-
OC(c1ccc(F)cc1)c1nc(-c2cc3ccccc3o2)cs1 (centres undefined),61.0,-,-,-,-,-
Cc1ccc(S(=O)(=O)N2CCC(=O)c3ccccc32)cc1,-,-,-,-,-,-
Cc1ccc(NC(=O)c2ccc(NCc3ccc(F)cc3)nc2)cc1,-,-,-,-,31.8,-
O=C(c1ccc(Cl)cc1)C1CCCN(Cc2ccc(Oc3ncccn3)cc2)C1 (centres undefined),-,-,44,-,-,-
O=C(Cn1ncc2c([nH]c3ccccc32)c1=O)NCCc1ccccc1,-,-,-,-,-,19.3
O=C(CSc1nnnn1-c1ccccc1)NCc1cccs1,-,-,-,19.9,-,-
CC1Cc2nc(SCC(=O)NCc3ccccc3)n(Cc3ccccc3)c(=O)c2S1 (centres undefined),-,-,38,-,-,-
CCOC(=O)Cc1csc(N/N=C/c2ccccc2)n1,-,-,-,-,-,24
CN(C)c1ccc(/C=C/C(=O)c2c(O)c3ccccc3oc2=O)cc1,-,26,-,-,-,-
O=C(NCc1ccc2c(c1)OCO2)c1nnc(Cc2ccc(F)cc2)o1,-,-,-,-,-,-
O=C(NCCC(F)(F)F)c1cccc2c(-c3ccc(F)c(F)c3)coc12,-,-,-,-,-,-
CNc1nc(N)c([N+](=O)[O-])c(Nc2ccccc2OC)n1,-,-,-,-,-,-
